In brackets after ≈: the same amount, converted by molar mass. Activity calls are given as the source filed them. The rule behind the calls is not given here.
Legend:
[1] = biological target: T1, Leucine--tRNA ligase, cytoplasmic (Homo sapiens, UniProt Q9P2J5); test: Inhibition of human LeuRS assessed as reduction in ATP consumption
[2] = biological target: T2, Leucine--tRNA ligase (Staphylococcus aureus (strain NCTC 8325), UniProt Q2FXH2); test: Inhibition of Staphylococcus aureus LeuRS expressed in Escherichia coli M15 cells assessed as reduction in ATP consumption
T2 sequence (Q2FXH2 whole entry): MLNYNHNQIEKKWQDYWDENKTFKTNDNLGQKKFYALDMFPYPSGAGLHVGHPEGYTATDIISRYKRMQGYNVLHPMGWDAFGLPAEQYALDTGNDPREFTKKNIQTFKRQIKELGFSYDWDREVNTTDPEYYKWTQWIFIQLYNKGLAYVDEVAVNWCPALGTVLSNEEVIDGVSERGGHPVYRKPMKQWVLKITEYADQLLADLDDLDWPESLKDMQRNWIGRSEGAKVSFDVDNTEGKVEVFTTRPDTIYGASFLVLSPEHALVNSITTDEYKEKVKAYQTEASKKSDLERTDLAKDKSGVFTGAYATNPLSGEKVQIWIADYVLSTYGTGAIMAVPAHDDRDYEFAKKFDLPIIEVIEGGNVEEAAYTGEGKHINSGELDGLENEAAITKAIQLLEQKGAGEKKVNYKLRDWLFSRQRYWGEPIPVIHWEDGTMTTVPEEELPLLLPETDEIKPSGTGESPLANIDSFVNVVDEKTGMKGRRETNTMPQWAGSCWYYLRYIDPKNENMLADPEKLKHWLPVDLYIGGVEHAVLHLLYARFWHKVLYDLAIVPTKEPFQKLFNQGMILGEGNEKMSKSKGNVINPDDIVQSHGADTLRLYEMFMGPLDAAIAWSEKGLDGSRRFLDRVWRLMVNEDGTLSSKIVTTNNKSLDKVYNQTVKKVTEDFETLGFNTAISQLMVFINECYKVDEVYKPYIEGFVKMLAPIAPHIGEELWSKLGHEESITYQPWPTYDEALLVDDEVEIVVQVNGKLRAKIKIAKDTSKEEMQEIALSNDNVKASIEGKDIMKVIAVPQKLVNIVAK

[3] = biological target: T3, Leucine--tRNA ligase (Escherichia coli (strain K12), UniProt P07813); test: Displacement of IK-698 from Escherichia coli LeuRS by isothermal titration calorimetric calorimetry
T3 sequence (P07813 whole entry): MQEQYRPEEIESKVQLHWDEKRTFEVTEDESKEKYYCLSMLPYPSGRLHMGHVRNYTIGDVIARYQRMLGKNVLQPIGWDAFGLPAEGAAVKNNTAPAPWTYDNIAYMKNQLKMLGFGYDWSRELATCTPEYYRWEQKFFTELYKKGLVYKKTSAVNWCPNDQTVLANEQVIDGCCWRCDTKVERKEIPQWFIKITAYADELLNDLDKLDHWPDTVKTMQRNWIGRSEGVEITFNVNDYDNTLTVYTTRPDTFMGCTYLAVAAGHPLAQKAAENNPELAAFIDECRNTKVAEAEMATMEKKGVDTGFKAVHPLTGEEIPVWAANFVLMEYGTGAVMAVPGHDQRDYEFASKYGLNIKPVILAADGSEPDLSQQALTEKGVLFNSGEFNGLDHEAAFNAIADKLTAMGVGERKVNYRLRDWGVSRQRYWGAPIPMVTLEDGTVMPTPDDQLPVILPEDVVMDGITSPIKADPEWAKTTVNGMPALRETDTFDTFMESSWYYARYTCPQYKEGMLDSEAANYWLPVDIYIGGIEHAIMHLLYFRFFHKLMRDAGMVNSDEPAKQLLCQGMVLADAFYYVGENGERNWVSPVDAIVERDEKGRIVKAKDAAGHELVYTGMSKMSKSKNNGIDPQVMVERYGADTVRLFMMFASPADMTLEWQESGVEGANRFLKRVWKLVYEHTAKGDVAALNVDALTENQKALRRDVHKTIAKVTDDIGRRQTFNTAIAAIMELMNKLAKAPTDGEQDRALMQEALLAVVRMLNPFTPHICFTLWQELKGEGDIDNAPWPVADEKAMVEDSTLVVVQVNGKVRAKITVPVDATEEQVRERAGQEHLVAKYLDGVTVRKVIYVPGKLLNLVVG

[4] = biological target: T3, Leucine--tRNA ligase; test: Inhibition of Escherichia coli LeuRS expressed in Escherichia coli M15 cells assessed as reduction in ATP consumption
[5] = tested on: Acinetobacter baumannii; test: Antibacterial activity against Acinetobacter spp ATCC 19606 after 18 hrs by broth microdilution method; assay type: functional; details: ATCC 19606 = CIP 70.34 = JCM 6841, 18 h
[6] = tested on: Enterobacter cloacae; test: Antibacterial activity against Enterobacter cloacae clinical isolate after 18 hrs by broth microdilution method; assay type: functional
[7] = tested on: Escherichia coli; test: Antibacterial activity against Escherichia coli BW25113 after 18 hrs by broth microdilution method; assay type: functional; details: BW25113, 18 h
Procedure, shortened: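 Standard laboratory E. coli strain BW25113, wild type for efflux; MIC recorded in ug/mL. The same susceptibility testing was also run on BW25113 derivatives deleted for the multidrug efflux components tolC, acrA or acrB.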

[8] = tested on: Escherichia coli; test: Antibacterial activity against Escherichia coli ATCC 25922 after 18 hrs by broth microdilution method; assay type: functional; details: ATCC 25922, 18 h
[9] = biological target: T3, Leucine--tRNA ligase; test: Binding affinity to Escherichia coli LeuRS by isothermal titration calorimetric calorimetry
[10] = tested on: Staphylococcus aureus; test: Antibacterial activity against Staphylococcus aureus JE2 after 18 hrs by broth microdilution method; assay type: functional; details: JE2, 18 h
[11] = tested on: Klebsiella pneumoniae; test: Antibacterial activity against Klebsiella pneumoniae clinical isolate after 18 hrs by broth microdilution method; assay type: functional
[12] = tested on: Pseudomonas aeruginosa; test: Antibacterial activity against Pseudomonas aeruginosa PAO1 after 18 hrs by broth microdilution method; assay type: functional; details: PAO1, 18 h
[13] = tested on: Escherichia coli; test: Antibacterial activity against Escherichia coli BW25113 harboring tolC deletion mutant after 18 hrs by broth microdilution method; assay type: functional, organism-based
Procedure, shortened: (§1)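 MIC (ug/mL) against single-gene deletion derivatives of the standard laboratory E. coli strain BW25113 lacking multidrug efflux components (ΔacrA, ΔacrB, ΔtolC). The parent BW25113 strain was tested alongside.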

[14] = tested on: Escherichia coli; test: Antibacterial activity against Escherichia coli BW25113 harboring AcrA deletion mutant after 18 hrs by broth microdilution method; assay type: functional, organism-based; procedure, shortened: as §1
[15] = tested on: Escherichia coli; test: Antibacterial activity against Escherichia coli BW25113 harboring AcrB deletion mutant after 18 hrs by broth microdilution method; assay type: functional, organism-based; procedure, shortened: as §1
[16] = biological target: T4, Leucyl-tRNA synthetase, putative (Trypanosoma brucei brucei (strain 927/4 GUTat10.1), UniProt Q386D9); test: Inhibition of Trypanosoma brucei LeuRS assessed as reduction in protein synthesis pretreated for 20 mins in presence of [14C]Leu followed by ATP addition measured after 15 mins by scintillation counting method
T4 sequence (Q386D9 whole entry): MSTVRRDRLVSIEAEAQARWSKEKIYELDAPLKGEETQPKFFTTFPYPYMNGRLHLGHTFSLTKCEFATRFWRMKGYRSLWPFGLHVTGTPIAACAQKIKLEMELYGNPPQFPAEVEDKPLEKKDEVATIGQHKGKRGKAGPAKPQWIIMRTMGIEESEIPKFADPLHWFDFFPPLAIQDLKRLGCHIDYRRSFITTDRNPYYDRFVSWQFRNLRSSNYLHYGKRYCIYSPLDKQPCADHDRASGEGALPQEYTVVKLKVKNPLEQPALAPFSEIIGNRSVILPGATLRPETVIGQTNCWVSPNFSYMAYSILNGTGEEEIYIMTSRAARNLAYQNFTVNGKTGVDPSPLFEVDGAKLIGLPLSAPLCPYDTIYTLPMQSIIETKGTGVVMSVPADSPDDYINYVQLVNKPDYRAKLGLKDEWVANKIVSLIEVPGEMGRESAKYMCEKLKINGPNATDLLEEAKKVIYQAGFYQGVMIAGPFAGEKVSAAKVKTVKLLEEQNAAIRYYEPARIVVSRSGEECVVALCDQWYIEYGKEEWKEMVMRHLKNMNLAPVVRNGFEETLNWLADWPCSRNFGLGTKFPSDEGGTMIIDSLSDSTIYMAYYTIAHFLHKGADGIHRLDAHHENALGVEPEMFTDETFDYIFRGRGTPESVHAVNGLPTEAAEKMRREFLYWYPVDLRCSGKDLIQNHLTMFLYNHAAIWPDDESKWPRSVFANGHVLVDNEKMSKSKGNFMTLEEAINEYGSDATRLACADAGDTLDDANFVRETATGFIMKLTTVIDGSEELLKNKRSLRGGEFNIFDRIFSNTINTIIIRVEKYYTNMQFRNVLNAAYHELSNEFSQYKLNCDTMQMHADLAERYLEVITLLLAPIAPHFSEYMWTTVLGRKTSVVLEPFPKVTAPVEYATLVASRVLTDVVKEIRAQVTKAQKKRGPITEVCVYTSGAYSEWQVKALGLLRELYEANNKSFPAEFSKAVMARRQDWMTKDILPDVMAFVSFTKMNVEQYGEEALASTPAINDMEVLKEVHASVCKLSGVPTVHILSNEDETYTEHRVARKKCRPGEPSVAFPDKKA

[17] = biological target: T1, Leucine--tRNA ligase, cytoplasmic; test: Inhibition of human cytoplasmic LeuRS assessed as reduction in protein synthesis measured after 10 mins in presence of [3H]Leu by scintillation counting method

T1 sequence (Q9P2J5 whole entry): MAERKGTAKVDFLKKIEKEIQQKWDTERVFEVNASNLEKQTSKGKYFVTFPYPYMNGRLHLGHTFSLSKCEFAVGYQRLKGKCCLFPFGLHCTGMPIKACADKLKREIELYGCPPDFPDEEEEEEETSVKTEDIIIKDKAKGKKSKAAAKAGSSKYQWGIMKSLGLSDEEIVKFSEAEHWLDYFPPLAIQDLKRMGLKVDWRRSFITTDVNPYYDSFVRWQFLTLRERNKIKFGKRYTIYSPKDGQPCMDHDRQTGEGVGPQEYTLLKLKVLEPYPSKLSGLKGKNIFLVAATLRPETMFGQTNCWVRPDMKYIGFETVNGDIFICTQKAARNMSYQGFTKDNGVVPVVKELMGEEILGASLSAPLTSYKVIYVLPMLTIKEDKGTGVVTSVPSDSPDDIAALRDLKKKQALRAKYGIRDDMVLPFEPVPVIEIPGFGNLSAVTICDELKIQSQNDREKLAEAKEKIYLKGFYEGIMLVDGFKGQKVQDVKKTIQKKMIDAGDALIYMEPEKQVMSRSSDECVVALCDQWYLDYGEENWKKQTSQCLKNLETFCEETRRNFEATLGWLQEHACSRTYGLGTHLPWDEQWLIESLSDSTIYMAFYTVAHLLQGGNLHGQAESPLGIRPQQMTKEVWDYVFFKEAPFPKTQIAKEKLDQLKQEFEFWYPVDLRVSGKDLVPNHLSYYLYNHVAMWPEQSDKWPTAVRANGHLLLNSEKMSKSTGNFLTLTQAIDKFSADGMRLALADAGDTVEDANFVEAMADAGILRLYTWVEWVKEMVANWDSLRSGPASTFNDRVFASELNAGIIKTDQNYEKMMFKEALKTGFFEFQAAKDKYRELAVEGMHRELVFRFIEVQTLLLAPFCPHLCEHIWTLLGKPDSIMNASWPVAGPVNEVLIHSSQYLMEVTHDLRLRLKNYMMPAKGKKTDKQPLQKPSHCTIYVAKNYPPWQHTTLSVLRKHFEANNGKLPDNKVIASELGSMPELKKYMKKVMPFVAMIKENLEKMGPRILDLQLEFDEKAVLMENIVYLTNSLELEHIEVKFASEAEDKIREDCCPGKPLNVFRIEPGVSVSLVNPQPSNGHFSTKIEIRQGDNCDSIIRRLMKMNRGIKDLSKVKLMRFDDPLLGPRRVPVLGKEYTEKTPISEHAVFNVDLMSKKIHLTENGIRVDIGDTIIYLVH

With `CC(C)C[C@H](N)C(=O)NS(=O)(=O)c1cccc(-c2ccncc2)c1` the IC50 [1] was 1200 nM, the IC50 [2] was 920 nM and the Kd [3] was 10.9 nM.
For `Cc1cc(-c2cccc(S(=O)(=O)NC(=O)[C@@H](N)CC(C)C)c2)ncn1`, the IC50 [1] was 2000 nM, the IC50 [2] was 2700 nM and the Kd [3] was 22 nM. The IC50 [4] was 47 nM.
Work on `CC(C)C[C@H](N)C(=O)NS(=O)(=O)c1cccc(-c2cc(-c3ccccc3)nc(N)n2)c1` yielded an IC50 [1] of 33 nM, an IC50 [2] of 3600 nM and a Kd [3] of 56 nM. The IC50 [4] was 224 nM.
In the case of `CC(C)C[C@H](N)C(=O)NS(=O)(=O)c1cccc(-c2ccnc(N)n2)c1`, the IC50 [1] is reported as 3900 nM, the IC50 [2] is reported as 9200 nM and the Kd [3] is reported as 14.5 nM.
`CC(C)C[C@H](N)C(=O)NS(=O)(=O)c1ccccc1` gave an MIC [5] of 64 µg/mL (≈ 237 µM), an MIC [6] of 128 µg/mL (≈ 473 µM) and an MIC [7] greater than 128 µg/mL. It also gave an MIC [8] of 8 µg/mL (≈ 29.6 µM), a Kd [9] of 92.9 nM and an MIC [10] greater than 256 µg/mL. It also gave an IC50 [1] of 1100 nM, an MIC [11] of 64 µg/mL (≈ 237 µM) and an MIC [12] of 64 µg/mL (≈ 237 µM). For the same molecule, the Activity [13] was “Active”.
In the case of `CC(C)C[C@H](N)C(=O)NS(=O)(=O)c1cccc(-c2ccnc(N)c2)c1`, the IC50 [1] is reported as 490 nM, the IC50 [2] is reported as 650 nM and the Kd [3] is reported as 12.8 nM. It also gave an IC50 [4] of 14 nM.
`Cc1cc(-c2cccc(S(=O)(=O)NC(=O)[C@@H](N)CC(C)C)c2)nc(N)n1` was tested, and the IC50 [1] was 160 nM, the IC50 [2] was 4400 nM and the Activity [14] was “Active”. The Kd [3] was 10 nM, the Activity [13] was “Active” and the IC50 [4] was 41 nM. For the same molecule, the Activity [15] was “Active”.
In the case of `CC(C)C[C@H](N)C(=O)NS(=O)(=O)c1ccc2ccccc2c1`, the IC50 [1] is reported as 220 nM and the Kd [3] is reported as 64 nM.
Work on `CC(C)C[C@H](N)C(=O)NS(=O)(=O)c1cccc(-c2cccc(N)n2)c1` yielded an IC50 [1] of 850 nM, an IC50 [2] of 1700 nM and a Kd [3] of 13.9 nM. It also gave an IC50 [4] of 23 nM.
Work on `CC(C)C[C@H](N)C(=O)NS(=O)(=O)c1cccc(-c2ccccc2)c1` yielded an IC50 [1] of 3400 nM, an IC50 [2] of 640 nM and a Kd [3] of 10.2 nM.
In the case of `CC(C)C[C@H](N)C(=O)NS(=O)(=O)c1cccc(NC(=S)NC(=O)COc2ccc(Br)cc2Cl)c1`, the IC50 [16] is reported as 1100 nM and the IC50 [17] is reported as 4500 nM.

Reference: ChEMBL document CHEMBL4138297, “N-Leucinyl Benzenesulfonamides as Structurally Simplified Leucyl-tRNA Synthetase Inhibitors” (ACS Med Chem Lett, 2018)
